ChEMBL document CHEMBL1132225, “Novel antidiabetic and hypolipidemic agents. 3. Benzofuran-containing thiazolidinediones” (J Med Chem, 1999)
Where “and” joins values, the source holds several entries; their conditions need not be identical. Equal entries are not always repeated. Calls of active or inactive are those of the source. The rule behind the calls is not given here.

Key:
[1] = tested on: Mus musculus; assay: Percent reduction of plasma glucose (PG) after 6 days of treatment. It is the mean of standard deviation observed in plasma glucose (PG) in db/db mice at dose of 200 mg/kg/day; assay type: functional; details: route oral
[2] = species on record: Mus musculus; assay: Percent reduction of plasma glucose after 6 days of treatment (various doses).; assay type: functional
[3] = tested on: Mus musculus; assay: Percent reduction in plasma triglyceride (TG) after 6 days of treatment. It is the mean of standard deviation observed in plasma triglyceride (TG) in db/db mice at dose of 100 mg/kg/day; NA = Not Active; assay type: functional
[4] = species on record: Mus musculus; assay: The compound was tested for percent reduction of plasma triglyceride after 6 days of treatment; Not Active; assay type: functional, organism-based
[5] = tested on: Mus musculus; assay: Percent reduction of plasma glucose (PG) after 6 days of treatment. It is the mean of standard deviation observed in plasma glucose (PG) in db/db mice at dose of 100 mg/kg/day; assay type: functional; details: route oral
[6] = biological target: T1, Peroxisome proliferator-activated receptor gamma (Homo sapiens) (UniProt P37231); assay: The fold activation against 1 amino acids 174-475)
T1 sequence (whole entry): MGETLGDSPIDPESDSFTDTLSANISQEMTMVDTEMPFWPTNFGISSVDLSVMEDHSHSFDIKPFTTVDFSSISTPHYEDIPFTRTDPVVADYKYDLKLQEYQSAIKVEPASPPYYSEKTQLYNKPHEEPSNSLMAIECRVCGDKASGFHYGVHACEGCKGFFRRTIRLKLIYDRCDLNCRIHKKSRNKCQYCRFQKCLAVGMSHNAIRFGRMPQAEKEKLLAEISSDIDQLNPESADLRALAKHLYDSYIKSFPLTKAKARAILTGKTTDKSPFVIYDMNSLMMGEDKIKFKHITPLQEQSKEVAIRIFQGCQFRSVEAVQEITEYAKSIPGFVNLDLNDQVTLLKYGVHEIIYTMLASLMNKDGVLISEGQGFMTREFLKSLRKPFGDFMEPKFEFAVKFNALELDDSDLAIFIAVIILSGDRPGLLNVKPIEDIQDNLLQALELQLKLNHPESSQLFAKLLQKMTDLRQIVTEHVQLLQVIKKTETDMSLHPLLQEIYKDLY

[7] = biological target: T2, Peroxisome proliferator-activated receptor alpha (Homo sapiens) (UniProt Q07869); assay: The fold activation against 50 u M Peroxisome proliferator activated receptor alpha(amino acids 167-468)
T2 sequence (whole entry): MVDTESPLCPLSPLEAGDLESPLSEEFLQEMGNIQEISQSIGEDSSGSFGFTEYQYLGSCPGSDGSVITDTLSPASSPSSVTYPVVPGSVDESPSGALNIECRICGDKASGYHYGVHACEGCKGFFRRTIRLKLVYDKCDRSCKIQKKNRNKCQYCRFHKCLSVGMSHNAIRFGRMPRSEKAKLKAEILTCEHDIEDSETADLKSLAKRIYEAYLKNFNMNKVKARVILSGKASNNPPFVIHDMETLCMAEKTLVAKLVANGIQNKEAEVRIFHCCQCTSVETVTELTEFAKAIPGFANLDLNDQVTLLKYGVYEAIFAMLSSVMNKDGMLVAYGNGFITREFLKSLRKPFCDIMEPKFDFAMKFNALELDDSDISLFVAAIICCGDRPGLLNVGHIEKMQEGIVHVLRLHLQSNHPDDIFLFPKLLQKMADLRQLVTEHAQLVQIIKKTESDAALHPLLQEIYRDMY

[8] = biological target: T2, Peroxisome proliferator-activated receptor alpha (Homo sapiens); assay: Compound was tested for fold transactivation of human Peroxisome proliferator activated receptor alpha at 50 uM
[9] = Pharmacokinetic Parameter, AUC (0-t) is the area under the plasma concentration versus time curve in Female Wistar Rats at 100 mg/kg by po administration; assay type: ADME, organism-based; parameters: dose 100 mg/kg, route oral; details: rat
[10] = species on record: Rattus norvegicus; assay: The AUC(0-infinity) values in female wistar rats.; assay type: ADME, organism-based; parameters: time infinity; details: in vivo
[11] = Pharmacokinetic Parameter, Tmax is the time at which maximum concentration (Cmax) is reached in Female Wistar Rats at 100 mg/kg by po administration; assay type: ADME, organism-based; parameters: dose 100 mg/kg, route oral; details: rat, in vivo
[12] = Pharmacokinetic Parameter, half life period measured in Female Wistar Rats at 100 mg/kg by po administration; assay type: ADME, organism-based; parameters: dose 100 mg/kg, route oral; details: rat, in vivo
[13] = tested on: Mus musculus; assay: Percent reduction of plasma glucose (PG) after 6 days of treatment. It is the mean of standard deviation observed in plasma glucose (PG) in db/db mice at dose of 30 mg/kg/day; NA = Not Active; assay type: functional, organism-based
[14] = The half life period in female wistar rats.; assay type: ADME, organism-based; details: rat, in vivo
Method in brief: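 Female Wistar rats (200–225 g), fasted 12 h overnight with water, fed 3 h post-dose; single 100 mg/kg oral dose as 0.5% CMC suspension. Retro-orbital blood sampled at multiple times; 0.2 mL plasma extracted, analysed by reverse-phase C18 HPLC with internal standard. Parameters by noncompartmental analysis; mean ± SD, n = 4.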

[15] = The Cmax values in female wistar rats.; assay type: ADME, organism-based; details: rat, in vivo
[16] = species on record: Rattus norvegicus; assay: The AUC(0-t)values in female wistar rats.; assay type: ADME, organism-based; details: in vivo
[17] = Pharmacokinetic Parameter, Kel is elimination rate constant in Female Wistar Rats at 100 mg/kg by po administration; assay type: ADME, organism-based; parameters: dose 100 mg/kg, route oral; details: rat, in vivo
[18] = The Kel values in female wistar rats.; assay type: ADME, organism-based; details: rat, in vivo
[19] = Pharmacokinetic Parameter, Cmax is observed maximum plasma concentration in Female Wistar Rats at 100 mg/kg by po administration; assay type: ADME, organism-based; parameters: dose 100 mg/kg, route oral; details: rat
[20] = The Tmax values in female wistar rats.; assay type: ADME, organism-based; details: rat, in vivo
[21] = Pharmacokinetic Parameter, AUC (0-infinity) is the area under the plasma concentration versus time curve extrapolated to infinity in Female Wistar Rats at 100 mg/kg by po administration; assay type: ADME, organism-based; parameters: time infinity, dose 100 mg/kg, route oral; details: rat, read-out: AUC 0-infinity
[22] = species on record: Mus musculus; assay: The compound was tested for percent reduction of plasma triglyceride after 6 days of treatment.; assay type: functional; parameters: concentration or dose not given beside the values
[23] = tested on: Mus musculus; assay: Percent reduction in plasma triglyceride (TG) after 6 days of treatment. It is the mean of standard deviation observed in plasma triglyceride (TG) in db/db mice at dose of 200 mg/kg/day; assay type: functional; details: route oral
[24] = tested on: Mus musculus; assay: Percent reduction in plasma triglyceride (TG) after 6 days of treatment. It is the mean of standard deviation observed in plasma triglyceride (TG) in db/db mice at dose of 30 mg/kg/day; NA = Not Active; assay type: functional, organism-based
[25] = species on record: Mus musculus; assay: The compound was tested for percent reduction of plasma triglyceride after 6 days of treatment; not active; assay type: functional, organism-based
[26] = tested on: Mus musculus; assay: Percent reduction in plasma triglyceride (TG) after 6 days of treatment. It is the mean of standard deviation observed in plasma triglyceride (TG) in db/db mice at dose of 200 mg/kg/day; NA = Not Active; assay type: functional, organism-based
[27] = tested on: Mus musculus; assay: Percent reduction in plasma triglyceride (TG) after 6 days of treatment. It is the mean of standard deviation observed in plasma triglyceride (TG) in db/db mice at dose of 30 mg/kg/day; assay type: functional; details: route oral
[28] = tested on: Mus musculus; assay: Percent reduction of plasma glucose (PG) after 6 days of treatment. It is the mean of standard deviation observed in plasma glucose (PG) in db/db mice at dose of 30 mg/kg/day; assay type: functional; details: route oral
[29] = tested on: Mus musculus; assay: Percent reduction of plasma glucose (PG) after 6 days of treatment. It is the mean of standard deviation observed in plasma glucose (PG) in db/db mice at dose of 100 mg/kg/day; NA = Not Active; assay type: functional, organism-based
[30] = species on record: Mus musculus; assay: The compound was tested for percent reduction of plasma glucose after 6 days of treatment; Not Active; assay type: functional, organism-based
[31] = tested on: Mus musculus; assay: Percent reduction in plasma triglyceride (TG) after 6 days of treatment. It is the mean of standard deviation observed in plasma triglyceride (TG) in db/db mice at dose of 100 mg/kg/day; assay type: functional; details: route oral

## Cc1c(C)c2c(c(C)c1O)C(CN(C)CCOc1ccc(CC3SC(=O)NC3=O)cc1)C(C)(C)O2 (stereo unspecified)
[1]
  PG: 19%
[2]
  Reduction: 19%

## Cc1oc2c(C)c(C)c(O)c(C)c2c1CN1CCC[C@@H](Oc2ccc(/C=C3\SC(=O)NC3=O)cc2)C1
[3]
  TG: inactive
[2]
  Reduction: 22%
[4]
  Reduction: inactive
[5]
  PG: 22%

## Cc1c(C)c2c(c(C)c1OCc1ccccc1)C(CN1CCC[C@H]1COc1ccc(/C=C3\SC(=O)NC3=O)cc1)C(C)(C)O2 (stereo partly specified)
[6]
  Fold activation: 1.03
[7]
  Fold activation: 0.43
[8]
  Transactivation: 0.43 fold

## Cc1c(C)c2c(c(C)c1O)CCC(C)(COc1ccc(CC3SC(=O)NC3=O)cc1)O2 (stereo unspecified) [TROGLITAZONE]
[9]
  AUC(0-t): 25.9 µg·h/mL
[10]
  AUC: 27.4 µg·h/mL
[11]
  Tmax: 2.25 h
[12]
  half-life: 4.01 h
[1]
  PG: 26%
[13]
  PG: inactive
[14]
  half-life: 4.01 h
[15]
  Cmax: 5.47 µg/mL
[8]
  Transactivation: 1.12 fold
[2]
  Reduction: 26%
[16]
  AUC: 25.9 µg·h/mL
[17]
  k el: 5.56e-05 s⁻¹
[18]
  k el: 5.56e-05 s⁻¹
[19]
  Cmax: 5.47 µg/mL
[20]
  Tmax: 2.25 h
[21]
  AUC(0-inf): 27.4 µg·h/mL
[22]
  Reduction: 50%
[23]
  TG: 50%
[24]
  TG: inactive

## Cc1c(C)c2c(c(C)c1OCc1ccccc1)C(COc1ccc(/C=C3\SC(=O)NC3=O)cc1)C(C)(C)O2 (stereo unspecified)
[1]
  PG: 10%
[25]
  Reduction: inactive
[2]
  Reduction: 10%
[26]
  TG: inactive

## Cc1c(C)c2c(c(C)c1OCc1ccccc1)C(CN1CCC[C@H]1COc1ccc(/C=C3\SC(=O)NC3=O)cc1)C(C)(C)O2.O=C(O)/C=C\C(=O)O (stereo partly specified)
[9]
  AUC(0-t): 53.8 µg·h/mL
[11]
  Tmax: 5 h
[12]
  half-life: 10.1 h
[17]
  k el: 1.94e-05 s⁻¹
[27]
  TG: 42%
[28]
  PG: 45%
[19]
  Cmax: 4.3 µg/mL
[21]
  AUC(0-inf): 65 µg·h/mL

## Cc1c(C)c2c(c(C)c1OCc1ccccc1)C(CN1CCC[C@H]1COc1ccc(CC3SC(=O)NC3=O)cc1)C(C)(C)O2.O=C(O)/C=C\C(=O)O (stereo partly specified)
[27]
  TG: 64%
[28]
  PG: 24%

## Cc1oc2c(C)c(C)c(OCc3ccccc3)c(C)c2c1CN1CCC[C@@H](Oc2ccc(/C=C3\SC(=O)NC3=O)cc2)C1
[3]
  TG: inactive
[25]
  Reduction: inactive
[29]
  PG: inactive
[30]
  Reduction: inactive

## Cc1c(C)c2c(c(C)c1OCc1ccccc1)C(CN1CCC[C@H]1COc1ccc(CC3SC(=O)NC3=O)cc1)C(C)(C)O2 (stereo partly specified)
[31]
  TG: 31%
[2]
  Reduction: 48% and 37%
[27]
  TG: 22%
[28]
  PG: 37%
[5]
  PG: 48%
[22]
  Reduction: 31% and 22%

## Cc1c(C)c2c(c(C)c1O)C(COc1ccc(/C=C3\SC(=O)NC3=O)cc1)C(C)(C)O2 (stereo unspecified)
[1]
  PG: 11%
[25]
  Reduction: inactive
[2]
  Reduction: 11%
[26]
  TG: inactive
